From ChEMBL document CHEMBL3091432, “(S)-4-Trimethylsilyl-3-butyn-2-ol as an auxiliary for stereocontrolled synthesis of salinosporamide analogs with modifications at positions C2 and C5” (Bioorg Med Chem Lett, 2013)
Active and inactive are the calls of the source. The rule behind the calls is not given here.

Experiments:
[1] = biological target: T1, Proteasome Macropain subunit MB1 (Homo sapiens, UniProt P28074); test: Inhibition of chymotrypsin like activity of human 20S proteasome after 1 hr by luminescence assay
T1 sequence (P28074 whole entry): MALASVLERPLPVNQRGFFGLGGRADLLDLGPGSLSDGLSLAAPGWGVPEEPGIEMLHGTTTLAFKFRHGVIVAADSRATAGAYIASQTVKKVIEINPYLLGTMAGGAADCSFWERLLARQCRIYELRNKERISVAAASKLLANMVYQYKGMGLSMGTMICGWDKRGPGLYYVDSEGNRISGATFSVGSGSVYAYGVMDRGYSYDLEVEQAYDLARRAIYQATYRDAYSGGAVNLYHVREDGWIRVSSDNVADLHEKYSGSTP

[2] = biological target: T1, Proteasome Macropain subunit MB1; test: Inhibition of chymotrypsin like activity of 20S proteasome in HEK293 cells after 24 hrs by microscopic analysis; format: cell-based
Outline: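 Image-based screen in a stably transfected HEK cell line expressing a GFP-tagged proteasomal substrate. Proteasomal inhibition is read out by cellular fluorescence.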

[3] = biological target: T2, Proteasome Macropain subunit MB1 (Homo sapiens) (UniProt P28074); test: Inhibition of human 20S proteasome beta 5 subunit assessed as non-cyclized product formation after 5 to 10 mins by ESI-TOF analysis
T2 sequence (whole entry): T1 sequence (P28074 whole entry)
Outline: (§1)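 Purified human 20S proteasome (1.4 μM) incubated at 23 °C with a 10-fold molar excess of inhibitor in pH 7.5 buffer (10 mM Tris/HCl, 1 mM EDTA, 1 mM DTT, <1% DMSO) for varying times. Reactions stopped by denaturing quench, desalted on C4 tips, eluted with 70:30:0.1 acetonitrile–water–formic acid, then analysed by mass spectrometry to follow each step of subunit modification.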

[4] = biological target: T2, Proteasome Macropain subunit MB1 (Homo sapiens); test: Inhibition of human 20S proteasome beta 5 subunit assessed as cyclized acylated protein adduct formation after <20 mins by FT-MS analysis; outline: as §1
[5] = biological target: T2, Proteasome Macropain subunit MB1 (Homo sapiens); test: Inhibition of human 20S proteasome beta 5 subunit assessed as cyclized acylated protein adduct formation after <20 mins by ESI-TOF analysis; outline: as §1
[6] = biological target: T2, Proteasome Macropain subunit MB1 (Homo sapiens); test: Inhibition of human 20S proteasome beta 5 subunit assessed as non-cyclized product formation after 5 to 10 mins by FT-MS analysis; outline: as §1
[7] = biological target: T2, Proteasome Macropain subunit MB1 (Homo sapiens); test: Inhibition of human 20S proteasome beta 5 subunit assessed as cyclized acylated protein adduct formation after 48 hrs by ESI-TOF analysis; outline: as §1
[8] = biological target: T2, Proteasome Macropain subunit MB1 (Homo sapiens); test: Inhibition of human 20S proteasome beta 5 subunit assessed as hydrolysis of non-cyclized product after 48 hrs by ESI-TOF analysis; outline: as §1
[9] = biological target: T2, Proteasome Macropain subunit MB1 (Homo sapiens); test: Inhibition of human 20S proteasome beta 5 subunit assessed as cyclized acylated protein adduct formation after 48 hrs by FT-MS analysis; outline: as §1
[10] = biological target: T2, Proteasome Macropain subunit MB1 (Homo sapiens); test: Inhibition of human 20S proteasome beta 5 subunit assessed as hydrolysis of non-cyclized product after 48 hrs by FT-MS analysis; outline: as §1

Row | SMILES | IC50 [1] [nM] | EC50 [2] [nM] | inhibition [3] | inhibition [4] | inhibition [5] | inhibition [6] | inhibition [7] | inhibition [8] | inhibition [9] | inhibition [10]
1 | C[C@@]12OC(=O)[C@]1([C@@H](O)C1CCCCC1)NC(=O)[C@@H]2CCCl | 23 | 10 | Active | Active | Active | Active | – | – | – | –
2 | C[C@@]12OC(=O)[C@]1([C@@H](O)C1CCCCC1)NC(=O)[C@@H]2CCCCl | 50 | 90 | Active | – | – | Active | inactive | inactive | inactive | inactive
3 | C[C@@]12OC(=O)[C@]1([C@@H](O)[C@@H]1C=CCCC1)NC(=O)[C@@H]2CCCl [MARIZOMIB] | 22 | – | Active | Active | Active | Active | – | – | – | –

More lines, main results first:

Row | IC50 [1] [nM] | SMILES | EC50 [2] [nM] | inhibition [3] | inhibition [4] | inhibition [5] | inhibition [6] | inhibition [7] | inhibition [8] | inhibition [9] | inhibition [10]
4 | 28 | C[C@@]12OC(=O)[C@]1([C@@H](O)C1CC1)NC(=O)[C@@H]2CCCl | 360 | – | – | – | – | – | – | – | –
5 | 500 | C[C@@]12OC(=O)[C@]1([C@@H](O)Cc1ccccc1)NC(=O)[C@@H]2CCCl | 332 | – | – | – | – | – | – | – | –
6 | 500 | COC(=O)C[C@H]1C(=O)N[C@@]2([C@@H](O)C3CCCCC3)C(=O)O[C@@]12C | – | – | – | – | – | – | – | – | –
7 | 330 | C[C@@]12OC(=O)[C@]1([C@@H](O)C1CCCCC1)NC(=O)[C@@H]2CC=O | – | – | – | – | – | – | – | – | –
